# Laboratory results taken from publication PMC3855065 (MedChemComm, 2013).
# Where a chain is given by its changes, count along the chain named.
# Legend:
# C. hominis DHFR = target: T1, C. hominis DHFR (Cryptosporidium parvum, UniProt Q27552); assay: Mode of inhibition: steady-state substrate profile for H2folate and NADPH; format: biochemical
# T1 sequence (Q27552 1-521): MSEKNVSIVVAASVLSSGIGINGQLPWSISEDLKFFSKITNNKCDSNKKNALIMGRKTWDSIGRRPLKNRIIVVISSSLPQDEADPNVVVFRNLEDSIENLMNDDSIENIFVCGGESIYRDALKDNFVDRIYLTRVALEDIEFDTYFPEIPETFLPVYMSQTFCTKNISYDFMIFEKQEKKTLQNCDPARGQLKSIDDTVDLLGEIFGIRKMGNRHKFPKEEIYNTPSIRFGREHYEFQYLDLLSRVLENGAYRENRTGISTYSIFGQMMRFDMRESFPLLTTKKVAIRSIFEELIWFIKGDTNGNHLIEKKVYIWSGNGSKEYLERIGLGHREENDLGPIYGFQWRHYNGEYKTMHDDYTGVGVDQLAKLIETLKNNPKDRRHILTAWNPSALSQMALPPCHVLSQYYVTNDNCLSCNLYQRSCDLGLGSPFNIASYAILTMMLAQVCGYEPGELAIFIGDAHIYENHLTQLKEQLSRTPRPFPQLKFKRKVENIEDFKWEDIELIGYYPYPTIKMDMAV
# Outline: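 Steady-state DHFR activity followed by absorbance at 340 nm. The enzyme was bifunctional TS–DHFR expressed in E. coli BL21 and purified. The test compound, from a DMSO stock, was preincubated with enzyme and substrates for 30 min before the reaction was started. Rates were normalised to an equal-volume DMSO blank. H2folate or NADPH concentration was varied, and mode was assigned from rate profiles and Lineweaver–Burk plots by Michaelis–Menten treatment.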
# Human DHFR = target: T2, Human DHFR (Homo sapiens, UniProt P00374); assay: Steady-state DHFR inhibition assay against the human enzyme; format: biochemical; settings: up to 1 mM mimetic
# T2 sequence (P00374 1-187): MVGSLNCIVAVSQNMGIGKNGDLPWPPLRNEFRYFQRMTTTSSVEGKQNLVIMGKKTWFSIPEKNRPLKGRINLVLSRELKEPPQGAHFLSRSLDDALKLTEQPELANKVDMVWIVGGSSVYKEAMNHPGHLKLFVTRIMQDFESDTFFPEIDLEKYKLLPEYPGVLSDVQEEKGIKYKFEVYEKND
# Outline: (§1)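 Each reaction (DHFR or TS) was measured spectroscopically at 340 nm under steady-state conditions. The test compound came from a DMSO stock and was incubated with enzyme and substrates for 30 min before initiation. Activity was normalised to an equal-volume DMSO control. All targets were run at identical enzyme and ligand concentrations. Values are mean ± standard deviation.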
# [1] = target: T3, C. hominis Beta Face DHFR (Cryptosporidium parvum, UniProt Q27552, F207A/I196A/L203A/S195A/T199A/V200A); assay: Steady-state DHFR inhibition assay against Beta Face mutant enzyme; format: biochemical; settings: IC50 C. hominis Beta Face DHFR, Beta Face mutant enzyme, steady-state
# T3 sequence (Q27552 1-521 S195A/I196A/T199A/V200A/L203A/F207A): T1 sequence (Q27552 1-521) with S195A, I196A, T199A, V200A, L203A, F207A
# [2] = system: C. hominis Beta Face DHFR; assay: as above; format: biochemical, Cryptosporidium hominis; settings: Beta Face vs WT ChDHFR
# C. hominis TS = target: T4, C. hominis TS (Cryptosporidium parvum, UniProt Q27552); assay: Steady-state TS inhibition assay; format: biochemical; settings: read-out: IC50 C. hominis TS
# T4 sequence (Q27552 1-521): T1 sequence (Q27552 1-521)
# Outline: as §1
Compound,Mode of inhibition (C. hominis DHFR; data not shown),"Vmax, NADPH substrate profile (C. hominis DHFR; in the presence of 250 µM compound (1.33 ± 0.02 in the absence)) [µmol/min]","Vmax, H2folate substrate profile (C. hominis DHFR; in the presence of 250 µM compound (1.46 ± 0.03 in the absence)) [µmol/min]",Mode of inhibition for H2folate (C. hominis DHFR; steady-state substrate profile),Mode of inhibition for NADPH (C. hominis DHFR; steady-state substrate profile),Inhibition of human DHFR (Human DHFR),IC50 [1] [µM],Potency against Beta Face relative to WT [2],IC50 (C. hominis TS) [µM]
Cc1ccc(CN(C(=O)Nc2ccc(CCC(=O)O)cc2Cc2ccccc2)C(=O)c2ccc(CCC(=O)O)c(CC(C)C)c2)cc1 [mimetic 1],noncompetitive mode of inhibition,,,,,,,,
CC(C)CN(C(=O)Nc1ccc(CCC(=O)O)cc1Cc1ccccc1)C(=O)c1ccc(OCC(=O)O)c(Cc2ccccc2)c1 [mimetic 2],,0.41 ± 0.01,0.48 ± 0.06,noncompetitive (mixed) inhibitor,noncompetitive inhibitor,no inhibition,~20,at least 10 fold,570 ± 60
